Source: ChEMBL document CHEMBL1154632, “Synthesis and antimicrobial activity of 7-(2-substituted phenylthiazolidinyl)-benzopyran-2-one derivatives” (2010)
Active and inactive are the calls of the source. The rule behind the calls is not given here.

Tests used:
[1] = tested on: Escherichia coli; assay: Antibacterial activity against Escherichia coli NCIM 2666 at 100 ug/ml by agar cup plate method; type: functional; details: for zone of inhibition at 100 µg/mL: read-out: IZ
Summary of the method: (§1)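 Agar cup plate assay. Strains were obtained from NCL Pune, India, and test compounds were dissolved in DMF. Values are reported as mean (SEM).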

[2] = tested on: Delftia acidovorans; assay: Antibacterial activity against Pseudomonas desmolytica NCIM 2028 at 100 ug/ml by agar cup plate method; type: functional; details: for zone of inhibition at 100 µg/mL: read-out: IZ; summary of the method: as §1
[3] = tested on: Penicillium roqueforti; assay: Antifungal activity against Penicillium roqueforti NCIM 712 at 100 ug/ml by agar cup plate method; type: functional; details: for zone of inhibition at 100 µg/mL: read-out: IZ; summary of the method: as §1
[4] = tested on: Aspergillus niger; assay: Antifungal activity against Aspergillus niger NCIM 813 at 100 ug/ml by agar cup plate method; type: functional; details: for zone of inhibition at 100 µg/mL: read-out: IZ; summary of the method: as §1
[5] = tested on: Bacillus subtilis; assay: Antibacterial activity against Bacillus subtilis NCIM 2613 at 100 ug/ml by agar cup plate method; details: read-out: IZ
[6] = tested on: Staphylococcus aureus; assay: Antibacterial activity against Staphylococcus aureus NCIM 2602 at 100 ug/ml by agar cup plate method; details: read-out: IZ
[7] = tested on: Penicillium roqueforti; assay: Antifungal activity against Penicillium roqueforti NCIM 712 at 50 ug/ml by agar cup plate method; type: functional; details: read-out: IZ; summary of the method: as §1
[8] = tested on: Aspergillus niger; assay: Antifungal activity against Aspergillus niger NCIM 813 at 50 ug/ml by agar cup plate method; type: functional; details: read-out: IZ; summary of the method: as §1
[9] = tested on: Delftia acidovorans; assay: Antibacterial activity against Pseudomonas desmolytica NCIM 2028 at 50 ug/ml by agar cup plate method; type: functional; details: read-out: IZ; summary of the method: as §1
[10] = tested on: Bacillus subtilis; assay: microbe, parasite or virus in culture; details: Staphylococcus aureus, NCIM 2602, read-out: IZ
[11] = tested on: Staphylococcus aureus; assay: microbe, parasite or virus in culture; details: Bacillus subtilis, NCIM 2613, read-out: IZ
[12] = tested on: Escherichia coli; assay: microbe, parasite or virus in culture; details: NCIM 2666, read-out: IZ

SMILES	zone of inhibition at 100 µg/mL [1] [mm]	zone of inhibition at 100 µg/mL [2] [mm]	zone of inhibition at 100 µg/mL [3] [mm]	zone of inhibition at 100 µg/mL [5] [mm]	zone of inhibition at 100 µg/mL [6] [mm]	zone of inhibition at 100 µg/mL [4] [mm]	also measured
Cc1cc(=O)oc2cc(N3C(=O)CSC3c3ccco3)ccc12 (centres undefined)	13	6	5	–	–	–	inhibition zone (IZ) [4]: inactive
Cc1cc(=O)oc2cc(/N=C/c3cccc([N+](=O)[O-])c3)ccc12	9	10	4	20	15	–	inhibition zone (IZ) [4]: inactive
Cc1cc(=O)oc2cc(N3C(=O)CSC3c3ccc(F)cc3)ccc12 (centres undefined)	18	13	19	28	20	13	–
COC1=CC(=O)C[C@@H](C)[C@]12Oc1c(Cl)c(OC)cc(OC)c1C2=O [GRISEOFULVIN]	–	–	–	–	–	–	zone of inhibition at 50 µg/mL [7]: 2 mm; zone of inhibition at 50 µg/mL [8]: 17 mm
O=C(O)c1cn(C2CC2)c2cc(N3CCNCC3)c(F)cc2c1=O [CIPROFLOXACIN]	–	–	–	–	–	–	zone of inhibition at 50 µg/mL [9]: 18 mm; zone of inhibition at 50 µg/mL [10]: 25 mm; zone of inhibition at 50 µg/mL [11]: 18 mm; zone of inhibition at 50 µg/mL [12]: 30 mm
Cc1cc(=O)oc2cc(/N=C/c3ccccc3)ccc12	13	10	11	10	11	9	–
Cc1cc(=O)oc2cc(/N=C/c3ccc(Cl)cc3Cl)ccc12	14	13	9	12	5	7	–
COc1cccc(C2SCC(=O)N2c2ccc3c(C)cc(=O)oc3c2)c1 (centres undefined)	12	9	20	17	10	13	–
Cc1cc(=O)oc2cc(/N=C/c3ccc(N(C)C)cc3)ccc12	8	8	–	14	6	–	inhibition zone (IZ) [3]: inactive; inhibition zone (IZ) [4]: inactive
Cc1cc(=O)oc2cc(/N=C/c3ccc(F)cc3)ccc12	14	12	5	17	16	–	inhibition zone (IZ) [4]: inactive
Cc1cc(=O)oc2cc(N3C(=O)CSC3c3cccc([N+](=O)[O-])c3)ccc12 (centres undefined)	10	9	3	27	19	–	inhibition zone (IZ) [4]: inactive
Cc1cc(=O)oc2cc(N3C(=O)CSC3c3ccc(O)cc3)ccc12 (centres undefined)	–	–	9	9	4	5	inhibition zone (IZ) [1]: inactive; inhibition zone (IZ) [2]: inactive
COc1cccc(/C=N/c2ccc3c(C)cc(=O)oc3c2)c1	11	8	13	13	9	11	–
Cc1ccc(C2SCC(=O)N2c2ccc3c(C)cc(=O)oc3c2)cc1 (centres undefined)	20	15	6	8	6	3	–
Cc1cc(=O)oc2cc(N3C(=O)CSC3c3ccccc3O)ccc12 (centres undefined)	–	–	11	8	4	7	inhibition zone (IZ) [1]: inactive; inhibition zone (IZ) [2]: inactive
Cc1cc(=O)oc2cc(N3C(=O)CSC3c3ccccc3)ccc12 (centres undefined)	2	14	13	19	12	8	–
Cc1cc(=O)oc2cc(/N=C/c3ccco3)ccc12	12	7	6	–	–	–	inhibition zone (IZ) [4]: inactive
COc1ccc(/C=N/c2ccc3c(C)cc(=O)oc3c2)cc1	7	–	14	21	13	9	inhibition zone (IZ) [2]: inactive
Cc1cc(=O)oc2cc(/N=C/c3ccc(O)cc3)ccc12	–	–	8	10	4	6	inhibition zone (IZ) [1]: inactive; inhibition zone (IZ) [2]: inactive
COc1ccc(C2SCC(=O)N2c2ccc3c(C)cc(=O)oc3c2)cc1 (centres undefined)	8	–	17	21	16	11	inhibition zone (IZ) [2]: inactive
Cc1cc(=O)oc2cc(/N=C/c3ccccc3O)ccc12	–	–	10	7	3	6	inhibition zone (IZ) [1]: inactive; inhibition zone (IZ) [2]: inactive
Cc1ccc(/C=N/c2ccc3c(C)cc(=O)oc3c2)cc1	10	11	7	9	7	3	–
Cc1cc(=O)oc2cc(N3C(=O)CSC3c3ccc(Cl)cc3Cl)ccc12 (centres undefined)	15	11	8	10	7	6	–
Cc1cc(=O)oc2cc(N3C(=O)CSC3c3ccc(N(C)C)cc3)ccc12 (centres undefined)	10	7	–	13	5	–	inhibition zone (IZ) [3]: inactive; inhibition zone (IZ) [4]: inactive
